Data on seven molecules can be found in PubChem BioAssay.

The nature of assay [1]: inhibitors of TNFa-induced NFkB p65 translocation, primary screen, imaging, HUVEC, MLSMR starter and 10KST1 sets (AID 438).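 For inhibition: signal is the nuclear over cytoplasmic p65 intensity ratio per well.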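 Note: compound added about 3h40 before a 20 min TNFalpha stimulation.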 As to conditions: HUVEC TNFa-induced p65 nuclear translocation; cell count: measured here: nuclei count (cytotoxicity indicator), at 2.08 µM; inhibition: at 2 µM, stronger effect = higher value, 0% TNFa-plus-vehicle, 100% no-TNFa wells.
The nature of assay [2]: endothelial E-selectin expression blockers – imaging, HUVEC, immunofluorescence, MLSMR starter and 10KST1 sets, primary screen (AID 487;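 active = visually confirmed hit in the image check and inhibition above 20%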;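 for inhibition: signal is fraction of cell area covered by stained E-selectin grains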;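 for nuclei count: 100% = median nuclei count of all wells on the same plate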). The note with it: HUVEC TNFalpha-induced E-selectin immunofluorescence imaging, at 2 µM; inhibition: stronger effect = higher value; nuclei count: measured here: cell number, toxicity.
The nature of assay [3]: Primary imaging screen for DUSP6 inhibitors that restore phospho-Erk in transfected HeLa cells, chemical complementation (AID 609;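 active = compounds giving at least 50% inhibition in the cell-based MKP-3 phosphatase rescue imaging test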;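 for inhibition: phospho-Erk level distribution per well compared with pooled transfected vehicle control wells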). The note with it: HeLa MKP-3 transfected, phospho-Erk imaging KS statistic, at 10 µM, cells stimulated with TPA for 15 min.
In assay [4] the target is Dual specificity protein phosphatase 6 (Homo sapiens) (UniProt Q16828). The assay is described as above. The note with it: HeLa MKP-3 transfected, phospho-Erk imaging KS statistic; at 10 µM; stronger effect = higher value; cells stimulated with TPA for 15 min.
The target in assay [5] is Voltage-gated potassium channel subunit beta-2 (Rattus norvegicus) (UniProt P62483). The experiment in a line: inhibitors of rat Kvbeta2 reductase activity – biochemical, NADPH fluorescence, primary screen (AID 622;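 active = fluorescence slope higher than the sample average by over 3 SD, cut at about -0.22 in these data, passing the limit was not always enough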;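 note: slope of raw intensity against log time taken from 70 to 1610 s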). The note with it: recombinant KvBeta, 4-cyanobenzaldehyde reduction, at 10 µM, stronger effect = higher value.
Assay [6] shares this target. The experiment in a line: enhancers of rat Kvbeta2 NADPH turnover – biochemical, NADPH fluorescence, primary screen (AID 623;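 active = NADPH fluorescence slope more negative than the mean of all samples by about 3 SD, 99.7% confidence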;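 note: fluorescence intensity change per second fitted from 20 to 320 s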). As to conditions: Recombinant KvBeta, NADPH fluorescence decrease slope, 10 min; at 10 µM; stronger effect = lower value.
Assay [7] addresses Muscarinic acetylcholine receptor M4 (Homo sapiens) (UniProt P08173). Nature of the assay: M4-linked GIRK flux change, two-sided – cell-based, HEK293 M4/GIRK, thallium flux, BTC-AM, M4 allosteric agonist project, primary screen (AID 625;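 active = fluorescence slope after compound addition differing from the mean of all tested samples at 99.7% confidence, mostly higher but some lower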;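 note: thallium influx through GIRK channels coupled to M4 in HEK293 cells with BTC-AM dye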). As to conditions: at 10 µM, actives lie on both sides. In outline: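 assay system = HEK293 cells with M4 receptor and GIRK channels | medium = pH 7.3 thallium assay buffer | doses = 10 µM final, single point | timing = cells overnight at 37 °C, BTC-AM loading 1 h, reads 2 min total | signal = BTC-AM fluorescence, 1 Hz kinetic reads | read-out = post-addition slope, 15–24 s, of baseline-normalized fluorescence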

A short description of assay [8]: inhibitors of larval lipid processing in zebrafish, primary screen, whole organism, PED6 fluorescence, gall bladder and intestine (AID 686;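 active = a full or partial loss of lipid-probe fluorescence in the fish gall bladder, intestine or both, judged by eye; inactive = no fluorescence loss, or compound toxic to the fish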;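 note: larvae 5 to 7 days old with five fish per well; signal comes from phospholipase A2 cleavage of quenched PED6 carried via bile; overnight exposure to compound and PED6 before scoring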). As to conditions: Zebrafish larvae PED6 lipid processing, fluorescence scoring; screened at 20 µM (by protocol). The procedure, abridged: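 Also added: quenched phospholipase substrate PED6, 100 nM final, ingested by larvae; System: zebrafish larvae, 5-7 d; Quantity: 5 larvae per well; Compound: 20 µM single dose; Schedule: overnight compound and PED6 incubation; Read-out: visual per-well fluorescence inhibition score; Measured by: By-eye fluorescence microscopy; Medium: E3.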

Assay [9] can be described thus: loss of swimming-algae plug formation – whole organism, Chlamydomonas reinhardtii, WT vs cilia-less mutant, absorbance, 96-well, primary screen (AID 463189;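 active = inhibition at or above 50% relative to wild type and mutant plate controls; inactive = inhibition below 50%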;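 note: 0% = wild type cc124 cells in DMSO and 100% = ciliumless bld1 mutant cells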). As to conditions: Chlamydomonas reinhardtii gravitaxis, OD600 absorbance, 2 days; at 10 µM; stronger effect = higher value.
[10] abbreviates: measured here: cell density z-score.
The mark [11] stands for this setting: measured here: nuclear c-Myc green intensity z-score.
Setting [12] is: measured here: nuclear pErk red intensity z-score, stronger effect = higher value.

Active and inactive are the calls of the source.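 Rule for the calls, unless noted: active = inhibition above 20% together with a positive visual image hit; inconclusive = visual image hit but inhibition not above 20%; inactive = no visual image hit.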

Sequence of Dual specificity protein phosphatase 6 (Homo sapiens) (Q16828 whole entry, looked up): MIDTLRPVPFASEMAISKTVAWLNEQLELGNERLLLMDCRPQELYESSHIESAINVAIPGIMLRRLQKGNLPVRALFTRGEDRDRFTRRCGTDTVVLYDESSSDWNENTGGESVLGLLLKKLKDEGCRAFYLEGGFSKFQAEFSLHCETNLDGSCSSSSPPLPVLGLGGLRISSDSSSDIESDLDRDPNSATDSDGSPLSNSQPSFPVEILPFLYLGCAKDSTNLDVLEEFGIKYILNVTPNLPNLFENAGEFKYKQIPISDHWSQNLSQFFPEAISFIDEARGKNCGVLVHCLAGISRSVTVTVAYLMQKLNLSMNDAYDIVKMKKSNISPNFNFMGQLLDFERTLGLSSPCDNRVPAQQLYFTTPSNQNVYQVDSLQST
Sequence of Voltage-gated potassium channel subunit beta-2 (Rattus norvegicus) (P62483 whole entry, looked up): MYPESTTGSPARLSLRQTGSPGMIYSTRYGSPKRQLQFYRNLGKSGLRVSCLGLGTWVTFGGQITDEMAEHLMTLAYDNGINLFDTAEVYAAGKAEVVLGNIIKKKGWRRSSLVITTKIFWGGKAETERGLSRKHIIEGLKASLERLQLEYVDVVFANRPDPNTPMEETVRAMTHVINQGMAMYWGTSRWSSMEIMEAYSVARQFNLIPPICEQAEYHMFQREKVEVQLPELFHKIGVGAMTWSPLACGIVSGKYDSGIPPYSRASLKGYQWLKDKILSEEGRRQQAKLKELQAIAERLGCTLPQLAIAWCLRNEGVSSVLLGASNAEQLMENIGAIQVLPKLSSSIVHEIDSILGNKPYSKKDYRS
Sequence of Muscarinic acetylcholine receptor M4 (Homo sapiens) (P08173 whole entry, looked up): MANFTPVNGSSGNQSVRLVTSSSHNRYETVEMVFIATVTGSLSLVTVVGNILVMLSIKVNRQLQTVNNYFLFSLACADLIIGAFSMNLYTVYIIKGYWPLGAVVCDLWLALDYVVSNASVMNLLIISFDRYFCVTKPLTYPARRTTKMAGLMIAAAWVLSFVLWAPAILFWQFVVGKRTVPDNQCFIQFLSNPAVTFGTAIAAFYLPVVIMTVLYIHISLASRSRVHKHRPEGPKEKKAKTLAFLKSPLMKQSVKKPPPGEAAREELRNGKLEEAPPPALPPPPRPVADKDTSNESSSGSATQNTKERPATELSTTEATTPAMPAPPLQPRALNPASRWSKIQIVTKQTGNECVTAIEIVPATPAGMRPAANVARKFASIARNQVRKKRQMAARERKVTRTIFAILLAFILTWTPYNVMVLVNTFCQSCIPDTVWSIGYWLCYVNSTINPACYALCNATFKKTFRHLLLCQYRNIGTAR

What is called inhibition is the relative decrease from the control value, in per cent. As to `CCC1SC2=NC(C)=C(C(=O)OCCOC)C(c3ccc(C(=O)OC)cc3)N2C1=O` (stereo unspecified), the cell count in [1] is 441. Besides, the inhibition was -11.9% (inactive) in assay [1], -71.6% (inactive) in [2], -2.29% (inactive) in [4] and 6.13% (inactive) in assay [9]. The molecule further gave a nuclei count in [2] of 154%. Also, the figures for the z-score in assay [3] (setting [10]), in [3] (setting [11]) and in assay [3] (setting [12]) were 0.414, -0.811 and -0.806, respectively. In addition, the fluorescence slope was -0.411 (inactive) in assay [5] and 0.0052 (inactive) in assay [7]. Besides, the NADPH fluorescence slope in assay [6] was -4.9e-05 (inactive). Further, the molecule was classed as inactive in assay [8].

Turning to `CN(C)C(=O)COn1c(SCC(=O)N(C)C)nc2ccccc2c1=O`, the cell count in assay [1] was determined as 739. Also, the inhibition in assay [1] is 2% (inactive); in [2] it was -47.5% (inactive); in assay [4], 0.671% (inactive); in assay [9] it was 0.936% (inactive). For the same molecule, the nuclei count in assay [2] stood at 191%. Also, the z-score was -0.833 in assay [3] (setting [10]), -0.176 in [3] (setting [11]) and 1.1 in assay [3] (setting [12]). Further, the figures for the fluorescence slope in assay [5] and in assay [7] were -0.428 (inactive) and 0.00719 (inactive), respectively. In addition, the NADPH fluorescence slope in [6] was -3.4e-05 (inactive). Besides, the outcome in assay [8] was inactive.

On to `COc1cccc(C2/C(=C(\O)c3ccc(OC)c(OC)c3)C(=O)C(=O)N2c2cc(C)on2)c1` (stereo unspecified), for which, in assay [1], the cell count turned out to be 715. Further, the inhibition is 1.5% (inactive) in [1], -63.2% (inactive) in [2], -4.7% (inactive) in assay [4] and -1.1% (inactive) in assay [9]. Also, in [2], the nuclei count worked out at 178%. Besides, the z-score was -0.072 in [3] (setting [10]), -0.154 in [3] (setting [11]) and 1.26 in assay [3] (setting [12]). Also, the fluorescence slope in assay [5] is -0.449 (inactive); in [7], 0.00553 (inactive). For the same molecule, in assay [6], the NADPH fluorescence slope was -3e-05 (inactive). Besides, the molecule was called inactive in [8].

With `CCN(CC)CCN1C(=O)C(=O)/C(=C(/O)c2ccc(OC)cc2)C1c1ccco1` (stereo unspecified), the cell count in assay [1] turned out to be 710. Further, the inhibition in assay [1] was -1.4% (inactive); in assay [2], 4.1% (inactive); in assay [4], -7.67% (inactive); in assay [9], 5.19% (inactive). In assay [2], the nuclei count is 163%. Besides, the results for the z-score in assay [3] (setting [10]), in assay [3] (setting [11]) and in assay [3] (setting [12]) were 0.167, 0.629 and 0.173, respectively. Also, the fluorescence slope is -0.496 (inactive) in assay [5] and 0.00632 (inactive) in assay [7]. The NADPH fluorescence slope in assay [6] is -6.6e-05 (inactive). The call in assay [8] was inactive.

As to `CC(=O)Nc1ccc(NCC(O)COc2ccccc2)cc1` (stereo unspecified), the cell count in assay [1] came to 374. Also, the inhibition in assay [1] was 6.4% (inactive); in [2] it was 6.8% (inactive); in assay [4] it was -2.59% (inactive); in assay [9], 22.2% (inactive). Moreover, the nuclei count in [2] stood at 81.4%. Besides, the z-score in [3] (setting [10]) is -1.13; in assay [3] (setting [11]), -0.751; in assay [3] (setting [12]), 0.509. The results for the fluorescence slope in assay [5] and in [7] were -0.495 (inactive) and 0.00402 (inactive), respectively. In assay [6], the NADPH fluorescence slope is -6.3e-05 (inactive). For the same molecule, in assay [8], the outcome was inactive.

As to `Cc1ccc(-c2nn(C)c(=O)c3ccccc23)cc1CN1CCOCC1`, the cell count in assay [1] amounted to 424. Further, the inhibition in [1] was -0.6% (inactive); in [2], -40.3% (inactive); in assay [4] it was 6.04% (inactive); in [9], -2.85% (inactive). Moreover, the nuclei count in assay [2] stood at 145%. Besides, the z-score is 0.246 in assay [3] (setting [10]), 0.445 in assay [3] (setting [11]) and -0.955 in [3] (setting [12]). Further, the fluorescence slope in assay [5] is -0.452 (inactive); in [7], 0.00454 (inactive). The NADPH fluorescence slope in assay [6] was -3.3e-05 (inactive). The molecule was classed as inactive in assay [8].

On to `CCC(=O)N(Cc1cccs1)C1CCOC(C)(C)C1` (stereo unspecified), for which, in assay [1], the cell count is 541. The inhibition was 6.5% (inactive) in assay [1], 6.3% (inactive) in assay [2], 1.9e-07% (inactive) in assay [4] and 11.9% (inactive) in assay [9]. Besides, the nuclei count in [2] was determined as 166%. The z-score in assay [3] (setting [10]) is 0.577; in assay [3] (setting [11]), -0.186; in assay [3] (setting [12]), 0.0071. Moreover, the fluorescence slope in [5] is -0.389 (inactive); in assay [7], 0.00514 (inactive). For the same molecule, in [6], the NADPH fluorescence slope was -3e-05 (inactive). Also, the outcome in assay [8] was inactive.
